Screening data: PubChem BioAssay, several laboratories
Compounds with a hit are over-represented: about 2.6% of the library has one in this group of screens.
Platelet DG rel = modulates dense granule release in human platelets; human platelet-rich plasma, SFLLRN dense granule ATP release, luminescence; inhibition, %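 (compounds screened at 7.5 µM in platelet-rich plasma)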; 0.22% of 300,000 active; AID 1663;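 active means mean replicate score, as percent of positive control, at or above 50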
SENP8 block-1 = inhibitors of human SENP8 protease; 1.2% of 330,000 active; inhibition, % at 10 µM; AID 2540; purified SENP8, Z-RLRGG-aminoluciferin cleavage, luminescence; Q96LD8; in the data active means inhibition above about 50%
SENP6 block = blocks the human protease SENP6; Q9GZR1; 1.8% of 330,000 active; Recombinant SENP6 catalytic domain, aminoluciferin luminescence; inhibition, % at 10 µM;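 active means inhibition above about 50% at the single tested dose, limit read from the data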
SENP1 FRET inh = inhibitors of human SENP1 SUMO protease catalytic domain; Q9P0U3; recombinant SENP1 catalytic domain, CyPet-SUMO1-YPet FRET cleavage; inhibition, % at 10 µM; 0.21% of 360,000 active;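 active means inhibition at least 30% at 10 µM, raw YFP signal under a set limit, fluorescence ratio 0.5 to 1.5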
Target sequence (Q9P0U3 419-644 limits assumed): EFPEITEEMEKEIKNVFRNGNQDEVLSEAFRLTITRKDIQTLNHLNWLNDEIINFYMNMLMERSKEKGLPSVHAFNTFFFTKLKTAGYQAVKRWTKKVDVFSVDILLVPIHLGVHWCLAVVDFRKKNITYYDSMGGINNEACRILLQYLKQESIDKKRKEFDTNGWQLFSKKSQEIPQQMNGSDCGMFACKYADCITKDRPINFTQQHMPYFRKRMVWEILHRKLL
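Material – human SENP1 catalytic domain · Input – SENP1 enzyme, 20 pM final · Compound dosing – single concentration of 10 µM compound, 0.5% DMSO final · Timing – enzyme reaction for 50 min at room temperature, dark · Measured by – FRET fluorescence in CFP and YFP emission channels · Control set – no-enzyme wells low, DMSO-plus-enzyme wells high control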
SENP8 block-2 = inhibitors of human SENP8 protease. Q96LD8. inhibition, % at 20 µM. recombinant SENP8, Nedd8 substrate fluorescence. 0.64% of 360,000 active; in the data active means inhibition mostly above about 40%, no sharp cut-off; inactive means mostly below about 27%
SENP7 inh = inhibitors of human SENP7 protease; Q9BQF6; recombinant SENP7, Z-RLRGG-aminoluciferin luminescence, 40 min; inhibition, % at 5 µM; 1.5% of 330,000 active; AID 434973;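 active means inhibition above about 50% at the single test dose, limit read from the data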
Target sequence (Q9BQF6 706-1050 limits assumed): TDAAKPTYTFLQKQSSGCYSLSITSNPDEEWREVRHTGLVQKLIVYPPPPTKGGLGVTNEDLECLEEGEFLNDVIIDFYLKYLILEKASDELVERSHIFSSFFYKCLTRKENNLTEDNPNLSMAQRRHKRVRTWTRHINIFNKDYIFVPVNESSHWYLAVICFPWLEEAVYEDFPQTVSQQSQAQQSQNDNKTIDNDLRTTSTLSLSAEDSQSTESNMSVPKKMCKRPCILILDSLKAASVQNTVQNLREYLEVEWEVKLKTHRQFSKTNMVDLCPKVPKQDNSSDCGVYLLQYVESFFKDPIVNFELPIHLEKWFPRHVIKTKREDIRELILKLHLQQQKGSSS
Large screens that a line does not name were inactive.

O=C(NCc1ccccc1)C(=O)Nc1cccc(C(=O)O)c1	SENP8 block-1 83.6, SENP6 block 92.8, SENP7 inh 93.0
Cc1cc(NS(=O)(=O)c2ccc(NC(=O)CCCOc3ccccc3C)cc2)nc(C)n1	none
CN(C)c1ccc(/C=C/c2nc3ccccc3s2)cc1	Platelet DG rel 64.3, SENP8 block-1 97.0, SENP6 block 98.6, SENP7 inh 98.8
CCc1noc(C)c1C(=O)N(C)CC(=O)Nc1ccccc1Br	none
O=C(COC(=O)c1c[nH]c(=O)[nH]c1=O)Nc1ccccc1Br	Platelet DG rel 82.0
CCc1nc2ccc(C(=O)Nc3ccc4c(c3)OCO4)cc2nc1CC	SENP8 block-1 51.4 (no result: Platelet DG rel)
Oc1c(CN2CCCCC2)cc(Br)c2cccnc12	SENP8 block-2 53.1
O=C(N/N=C/c1sc(=O)n(-c2ccccc2)c1Cl)c1ccccc1	SENP8 block-1 55.6, SENP6 block 83.3, SENP7 inh 75.6
O=C(Cc1ccccc1)N/N=C/c1cc2c(cc1Cl)OCO2	none
O=C1Nc2ccccc2C1=Nc1cccc([N+](=O)[O-])c1	none
Cc1ccc(F)cc1NC(=O)CN1C(=O)NC(C)(c2ccc3c(c2)OCCO3)C1=O (centres undefined)	none (no result: Platelet DG rel)
COc1cccc(NC(=S)Nc2cccc3ccccc23)c1	SENP8 block-1 87.9, SENP6 block 88.8
CCc1nc2ccc(C(=O)Nc3cccc(C(C)=O)c3)cc2nc1CC	none
COc1cc(OC)cc(C(=O)NCCN2C(=O)S/C(=C\c3cccs3)C2=O)c1	none
CC(=O)N1N=C(c2cccc([N+](=O)[O-])c2)OC1c1ccc(Br)cc1 (centres undefined)	none
CN(C)CCN1C(=O)c2cccc3cc([N+](=O)[O-])cc(c23)C1=O	SENP1 FRET inh 60.1 (no result: Platelet DG rel, SENP8 block-1, SENP6 block, SENP7 inh)
Nc1ccc(N2CCN(c3ccc(Cl)c(Cl)c3)CC2)cc1	SENP8 block-2 41.4
Cc1noc(C)c1S(=O)(=O)N1CCC(C(=O)NCCCN2CC(C)CC(C)C2)CC1 (centres undefined)	none
CC(=O)Nc1ccc(N/C=C/C(=O)c2ccco2)cc1	none
CCCOC(=O)Oc1ccc2c(=O)c(Oc3cc(C)cc(C)c3)coc2c1	none
Cc1[nH]n(-c2ccccc2)c(=O)c1C(c1ccc(C(=O)O)cc1)c1c(C)[nH]n(-c2ccccc2)c1=O	SENP8 block-2 71.2
Cc1ccc(S(=O)(=O)N(C)C)cc1NC(=S)Nc1cccc2ccccc12	SENP8 block-1 84.1, SENP6 block 90.4, SENP7 inh 56.5
COc1cc(/C=C2\C(=O)N(CCC#N)N=C2C)c(Br)cc1OC(C)C	SENP8 block-2 46.3
COC(=O)Cn1c2ccccc2c(=O)n1C(C)CBr (centres undefined)	none (no result: Platelet DG rel, SENP8 block-1, SENP6 block, SENP7 inh)
COc1ccccc1N1CCN(C(c2ccc(N(C)C)cc2)c2nnnn2CCc2ccccc2)CC1 (centres undefined)	SENP8 block-2 46.6
Cc1ccc(C(=O)Nc2cccc(C(=O)N3CCOCC3)c2)cc1	none
COc1ccc(CNC(=S)Nc2cccc(OC)c2)cc1	none
O=C(c1ccccc1)c1ccc(O)c(O)c1O	SENP8 block-2 46.7 (no result: Platelet DG rel, SENP8 block-1, SENP6 block, SENP7 inh)
Nc1ccc(N2CCCCCC2)cc1	SENP6 block 51.9 (no result: Platelet DG rel, SENP1 FRET inh, SENP8 block-2)
Cc1ccc2nc(-c3ccc(NC(=O)CSc4nccc(=O)[nH]4)cc3)sc2c1	SENP6 block 81.2, SENP7 inh 69.3
O=C(Nc1cnc2ccccc2c1)c1ccco1	SENP6 block 70.3, SENP7 inh 70.4 (no result: Platelet DG rel)
Cc1ccccc1NC(=O)CC1SC(=O)N(c2ccccc2)C1=O (centres undefined)	SENP8 block-2 54.7
CCOc1ccc(NC(=O)Nc2cccc(C(=O)O)c2)cc1	SENP8 block-1 96.7, SENP6 block 99.1, SENP7 inh 98.7
Cc1nc2oc3ccc(F)cc3c(=O)c2cc1C(=O)O	none
Cc1ccsc1/C=N/Nc1ccc(F)cc1F	SENP8 block-1 56.5, SENP6 block 50.5
O=C(NCCc1ccccc1)c1cnc2ccccn2c1=O	none
C/C(=N/OCC(=O)Nc1ccccc1)c1cccs1	none
Cc1ccc(/C=N/Nc2cn[nH]c(=O)n2)o1	none
COc1ccc(-c2nnc(-c3cc(OC)c(OC)c(OC)c3)o2)cc1OC	Platelet DG rel 66.2
COc1ccc(/C=C2\COc3ccccc3C2=O)c(OC)c1	none
O=[N+]([O-])c1cc(/C=N/N/C(=N/c2ccccn2)c2ccccn2)ccc1O	SENP1 FRET inh 33.6, SENP8 block-2 47.3
O=C(O)c1ccccc1C(=O)c1ccc(N2CCOCC2)c([N+](=O)[O-])c1	none
O=C1C2CCCN2C(=S)N1c1cc(Cl)ccc1Cl (centres undefined)	none (no result: Platelet DG rel)
O=c1[nH]cnc2c1sc1nc(C(F)F)cc(-c3ccccc3)c12	none (no result: Platelet DG rel)
Cn1nc(-c2ccc(Cl)cc2)nc2c(=O)n(C)c(=O)nc1-2	SENP8 block-1 97.9, SENP6 block 97.9, SENP7 inh 97.8 (no result: SENP1 FRET inh, SENP8 block-2)
Cc1cc(N2CCCC2=O)ccc1S(=O)(=O)Nc1c(C)nn(C)c1C	none
Cc1noc(NS(=O)(=O)c2ccc(N/C=C\C(=O)c3cccs3)cc2)c1C	none
CCN1CCN(c2cc(C)c3cc(NC(=S)NCCCN4CCc5ccccc5C4)ccc3n2)CC1	none
O=C(CC(Nc1ccccc1)C(=O)O)c1ccccc1 (centres undefined)	SENP8 block-1 53.8, SENP6 block 79.5
CCCOC(=O)c1ccc(Oc2cn[nH]c2-c2ccc(OC)cc2O)cc1	none
Cc1ccc(NC2=C/C(=N\S(=O)(=O)c3cccs3)c3ccccc3C2=O)c(C)c1	SENP8 block-1 91.5, SENP6 block 75.6, SENP8 block-2 115.9, SENP7 inh 81.3
O=[N+]([O-])c1cc(C(F)(F)F)ccc1N1CCN(S(=O)(=O)c2ccc3ccccc3c2)CC1	SENP8 block-2 40.0
Cc1ccc(-n2c(-c3ccncc3)nnc2-c2ccco2)cc1	none
CCc1ccc(S(=O)(=O)/N=C2/C=C(Sc3ncn[nH]3)C(=O)c3ccccc32)cc1	none (no result: Platelet DG rel, SENP8 block-1, SENP6 block, SENP7 inh)
COc1ccc(NC(C)=O)cc1NC(=O)c1cccc(S(=O)(=O)N2CCN(Cc3ccccc3)CC2)c1	none
CCOC(=O)Cn1nc(C)c(-c2ccccc2)c1N	none
CC12CCC(C/C1=N\N=C1\NC(=O)/C(=C\c3ccc(Cl)cc3)S1)C2(C)C (centres undefined)	SENP8 block-2 40.3
N#Cc1ccsc1NC(=O)COC(=O)c1cc2ccccc2cc1O	SENP8 block-1 89.3, SENP6 block 96.4, SENP7 inh 89.0
CCOC(=O)c1ccc(NC(=O)CSc2nnc(Cc3cccs3)n2C)cc1	none
c1coc(-c2nnc(-c3ccc4c(c3)OCO4)o2)c1	none (no result: SENP1 FRET inh, SENP8 block-2)
Cc1ccccc1-c1nnc(SCc2ccc(F)cc2)o1	none
O=C1/C(=C/c2ccc([N+](=O)[O-])cc2)C=C(c2ccccc2)N1c1ccc(O)cc1	none
O=C1NC(c2ccc(Cl)cc2)Nc2ccccc21 (centres undefined)	none
CN(C)c1ccc(-c2cc([C@H]3[C@@H]4C=CCC[C@@]4(C)C(=O)N3Cc3ccccc3)ccc2F)cc1	SENP1 FRET inh 47.8
Nn1nnc2ccccc21	none
COc1ccc(CN(C)C(=O)c2[nH]c(C)c(C(C)=O)c2C)c(OC)c1OC	none
COc1ccc(C(c2nnnn2CCc2ccccc2)N2CCN(C3CCCC3)CC2)cc1 (centres undefined)	none
